# Test results published in ChEMBL document CHEMBL2434944, “Novel acetamidothiazole derivatives: synthesis and in vitro anticancer evaluation” (Eur J Med Chem, 2013).
# pKi: −log10 of the molar value.
# Legend:
# A498 = test: Growth inhibition of human A498 cells assessed as cell growth at 10^-5 M after 48 hrs by sulforhodamine B assay relative to control; type: functional; settings: A498, 48 h, read-out: Activity
# Method in brief: (§1)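 NCI-60 single-dose screen at 10^-5 M. Cells grown in RPMI 1640 with 5% FBS and 2 mM L-glutamine, plated at 5,000–40,000 cells/well according to doubling time, and preincubated 24 h at 37°C, 5% CO2. Compound dissolved in DMSO and added. Exposure 48 h. Adherent cells fixed with cold TCA (10% final), suspension cells with 16% final TCA. Read-out is 0.4% SRB staining, dye solubilised in 10 mM Tris, absorbance at 515 nm. Percent growth is calculated against the time-zero plate and untreated control.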
# 786-0 = test: Growth inhibition of human 786-0 cells assessed as cell growth at 10^-5 M after 48 hrs by sulforhodamine B assay relative to control; type: functional; settings: 786-0, 48 h, read-out: Activity; method in brief: as §1
# [1] = Growth inhibition of human NCI-ADR-RES cells assessed as cell growth at 10^-5 M after 48 hrs by sulforhodamine B assay relative to control; type: functional; settings: read-out: Activity; method in brief: as §1
# OVCAR-8 = test: Growth inhibition of human OVCAR8 cells assessed as cell growth at 10^-5 M after 48 hrs by sulforhodamine B assay relative to control; type: functional; settings: OVCAR-8, 48 h, read-out: Activity; method in brief: as §1
# OVCAR-5 = test: Growth inhibition of human OVCAR5 cells assessed as cell growth at 10^-5 M after 48 hrs by sulforhodamine B assay relative to control; type: functional; settings: OVCAR-5, 48 h, read-out: Activity; method in brief: as §1
# OVCAR-4 = test: Growth inhibition of human OVCAR4 cells assessed as cell growth at 10^-5 M after 48 hrs by sulforhodamine B assay relative to control; type: functional; settings: OVCAR-4, 48 h, read-out: Activity; method in brief: as §1
# IGROV-1 = test: Growth inhibition of human IGROV1 cells assessed as cell growth at 10^-5 M after 48 hrs by sulforhodamine B assay relative to control; type: functional; settings: IGROV-1, 48 h, read-out: Activity; method in brief: as §1
# UACC-257 = test: Growth inhibition of human UACC257 cells assessed as cell growth at 10^-5 M after 48 hrs by sulforhodamine B assay relative to control; type: functional; settings: UACC-257, 48 h, read-out: Activity
# Method in brief: (§2)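 NCI-60 single-dose screen, 10^-5 M final. Cells grown in RPMI 1640 with 5% FBS and 2 mM L-glutamine, seeded at 5,000–40,000 cells/well by doubling time. Preincubated 24 h at 37°C, 5% CO2. Compound in DMSO, diluted in medium with gentamicin, then 48 h exposure. Fixed with cold TCA, SRB stained, A515 read. Percent growth vs untreated control, time-zero plate corrected.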
# SK-MEL-5 = test: Growth inhibition of human SK-MEL-5 cells assessed as cell growth at 10^-5 M after 48 hrs by sulforhodamine B assay relative to control; type: functional; settings: SK-MEL-5, 48 h, read-out: Activity; method in brief: as §1
# SF-539 = test: Growth inhibition of human SF539 cells assessed as cell growth at 10^-5 M after 48 hrs by sulforhodamine B assay relative to control; type: functional; settings: SF-539, 48 h, read-out: Activity; method in brief: as §1
# SW-620 = test: Growth inhibition of human SW620 cells assessed as cell growth at 10^-5 M after 48 hrs by sulforhodamine B assay relative to control; type: functional; settings: SW-620, 48 h, read-out: Activity; method in brief: as §2
# KM12 = test: Growth inhibition of human KM12 cells assessed as cell growth at 10^-5 M after 48 hrs by sulforhodamine B assay relative to control; type: functional; settings: KM12, 48 h, read-out: Activity; method in brief: as §1
# HT-29 = test: Growth inhibition of human HT-29 cells assessed as cell growth at 10^-5 M after 48 hrs by sulforhodamine B assay relative to control; type: functional; settings: HT-29, 48 h, read-out: Activity; method in brief: as §1
# [2] = Growth inhibition of human HCC2998 cells assessed as cell growth at 10^-5 M after 48 hrs by sulforhodamine B assay relative to control; type: functional; settings: HCC 2998, 48 h, read-out: Activity; method in brief: as §1
# NCI-H322M = test: Growth inhibition of human NCI-H322M cells assessed as cell growth at 10^-5 M after 48 hrs by sulforhodamine B assay relative to control; type: functional; settings: read-out: Activity; method in brief: as §1
# HOP-92 = test: Growth inhibition of human HOP92 cells assessed as cell growth at 10^-5 M after 48 hrs by sulforhodamine B assay relative to control; type: functional; settings: HOP-92, 48 h, read-out: Activity; method in brief: as §1
# RPMI-8226 = test: Growth inhibition of human RPMI8226 cells assessed as cell growth at 10^-5 M after 48 hrs by sulforhodamine B assay relative to control; type: functional; settings: RPMI-8226, 48 h, read-out: Activity; method in brief: as §1
# K562 = test: Growth inhibition of human K562 cells assessed as cell growth at 10^-5 M after 48 hrs by sulforhodamine B assay relative to control; type: functional; settings: K562, 48 h, read-out: Activity; method in brief: as §1
# HL-60(TB) = test: Growth inhibition of human HL-60(TB) cells assessed as cell growth at 10^-5 M after 48 hrs by sulforhodamine B assay relative to control; type: functional; settings: HL-60, 48 h, read-out: Activity
# Method in brief: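 NCI-60 one-dose screen at 10^-5 M. Cells were grown in RPMI 1640 with 5% FBS and 2 mM L-glutamine and plated at 5,000–40,000 cells/well. They were preincubated 24 h at 37°C under 5% CO2, then exposed for 48 h. Suspension cells were fixed with 80% TCA (16% final) and stained with 0.4% SRB, read at 515 nm. Percent growth is versus untreated control, corrected for time-zero.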
# [3] = target: Epidermal growth factor receptor (Homo sapiens, UniProt P00533); test: Inhibition of human EGFR
# Sequence of Epidermal growth factor receptor (P00533 whole entry): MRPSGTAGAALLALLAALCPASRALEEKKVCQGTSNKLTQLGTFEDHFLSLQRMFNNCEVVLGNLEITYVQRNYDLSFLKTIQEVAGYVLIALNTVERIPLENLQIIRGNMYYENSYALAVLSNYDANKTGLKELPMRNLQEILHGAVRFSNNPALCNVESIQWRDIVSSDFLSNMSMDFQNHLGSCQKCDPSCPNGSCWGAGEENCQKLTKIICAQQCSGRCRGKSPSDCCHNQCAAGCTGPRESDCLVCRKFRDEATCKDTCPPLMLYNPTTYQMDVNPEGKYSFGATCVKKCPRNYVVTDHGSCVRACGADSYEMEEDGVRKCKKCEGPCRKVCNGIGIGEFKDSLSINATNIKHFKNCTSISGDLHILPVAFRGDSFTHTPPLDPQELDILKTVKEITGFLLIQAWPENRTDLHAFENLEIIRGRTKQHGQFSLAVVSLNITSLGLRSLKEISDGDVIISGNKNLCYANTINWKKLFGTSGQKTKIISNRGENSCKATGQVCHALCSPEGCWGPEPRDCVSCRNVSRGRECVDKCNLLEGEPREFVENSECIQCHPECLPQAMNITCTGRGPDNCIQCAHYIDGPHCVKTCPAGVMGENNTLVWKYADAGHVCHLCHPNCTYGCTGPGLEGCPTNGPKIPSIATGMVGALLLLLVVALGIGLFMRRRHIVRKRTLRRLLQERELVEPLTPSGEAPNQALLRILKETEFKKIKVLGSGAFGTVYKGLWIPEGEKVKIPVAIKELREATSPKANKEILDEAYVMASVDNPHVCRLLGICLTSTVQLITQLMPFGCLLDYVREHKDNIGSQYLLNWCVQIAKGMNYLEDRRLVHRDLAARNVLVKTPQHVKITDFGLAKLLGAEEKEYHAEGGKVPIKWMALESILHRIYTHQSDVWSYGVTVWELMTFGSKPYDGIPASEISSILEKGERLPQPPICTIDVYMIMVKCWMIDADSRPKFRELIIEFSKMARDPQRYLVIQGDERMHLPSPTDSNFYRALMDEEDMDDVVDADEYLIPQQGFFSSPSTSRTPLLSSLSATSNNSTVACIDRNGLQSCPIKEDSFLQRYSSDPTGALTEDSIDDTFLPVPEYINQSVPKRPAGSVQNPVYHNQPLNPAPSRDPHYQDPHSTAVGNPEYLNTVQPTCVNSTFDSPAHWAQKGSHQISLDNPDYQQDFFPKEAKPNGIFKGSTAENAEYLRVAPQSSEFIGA
# Cathepsin K = target: T1, Cathepsin K (Homo sapiens, UniProt P43235); test: Inhibition of human cathepsin K
# T1 sequence (P43235 whole entry): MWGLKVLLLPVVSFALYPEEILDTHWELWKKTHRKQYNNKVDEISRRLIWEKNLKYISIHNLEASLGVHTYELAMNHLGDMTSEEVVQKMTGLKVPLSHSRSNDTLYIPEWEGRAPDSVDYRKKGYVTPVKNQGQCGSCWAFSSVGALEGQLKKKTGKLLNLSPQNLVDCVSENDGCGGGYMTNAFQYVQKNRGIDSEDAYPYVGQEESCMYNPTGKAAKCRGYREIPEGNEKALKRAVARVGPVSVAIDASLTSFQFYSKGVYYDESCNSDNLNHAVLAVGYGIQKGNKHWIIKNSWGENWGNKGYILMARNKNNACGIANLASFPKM
# MDA-MB-468 = test: Growth inhibition of human MDA-MB-468 cells assessed as cell growth at 10^-5 M after 48 hrs by sulforhodamine B assay relative to control; type: functional; settings: MDA-MB-468, 48 h, read-out: Activity; method in brief: as §1
# PC-3 = test: Growth inhibition of human PC3 cells assessed as cell growth at 10^-5 M after 48 hrs by sulforhodamine B assay relative to control; type: functional; settings: PC-3, 48 h, read-out: Activity; method in brief: as §1
# RXF 393 = test: Growth inhibition of human RXF393 cells assessed as cell growth at 10^-5 M after 48 hrs by sulforhodamine B assay relative to control; type: functional; settings: RXF 393, 48 h, read-out: Activity; method in brief: as §1
SMILES,growth at 10 µM (A498) [%],growth at 10 µM (786-0) [%],growth at 10 µM [1] [%],growth at 10 µM (OVCAR-8) [%],growth at 10 µM (OVCAR-5) [%],growth at 10 µM (OVCAR-4) [%],growth at 10 µM (IGROV-1) [%],growth at 10 µM (UACC-257) [%],growth at 10 µM (SK-MEL-5) [%],growth at 10 µM (SF-539) [%],growth at 10 µM (SW-620) [%],growth at 10 µM (KM12) [%],growth at 10 µM (HT-29) [%],growth at 10 µM [2] [%],growth at 10 µM (NCI-H322M) [%],growth at 10 µM (HOP-92) [%],growth at 10 µM (RPMI-8226) [%],growth at 10 µM (K562) [%],growth at 10 µM (HL-60(TB)) [%],pKi [3],further results
N=c1scc(-c2ccccc2)n1CC(=O)N1CCN(c2ccccc2)CC1,87.2,104,86.5,94.7,94.1,90.5,98.9,108,94.8,97.2,101,104,106,100,92.6,59,92.1,103,99,5.33,pKi (Cathepsin K): 4.94; growth at 10 µM (MDA-MB-468): 107%; growth at 10 µM (PC-3): 72.3%; growth at 10 µM (RXF 393): 107%
CC(=O)N1CCN(C(=O)Cn2c(-c3ccccc3)csc2=N)CC1,100,103,105,96.7,105,96.9,95.6,98.5,90.2,91.6,109,102,101,107,94.4,75,97.3,86.8,111,4.78,pKi (Cathepsin K): 4.66; growth at 10 µM (MDA-MB-468): 94.6%; growth at 10 µM (PC-3): 83.5%; growth at 10 µM (RXF 393): 86.3%
N=c1scc(-c2ccc(Cl)cc2)n1CC(=O)N1CCOCC1,75.5,95.5,98.3,101,113,82.2,90.4,94.7,96.5,95.8,103,106,94.2,99.9,104,81.8,78.7,70.9,96.6,5.18,pKi (Cathepsin K): 4.35; growth at 10 µM (MDA-MB-468): 95.5%; growth at 10 µM (PC-3): 79.2%; growth at 10 µM (RXF 393): 110%
N=c1scc(-c2ccccc2)n1CC(=O)N1CCOCC1,117,102,105,94.8,96.3,97.3,86.7,111,95.5,98.8,98,103,106,104,97.9,70,95.4,89.2,118,4.26,pKi (Cathepsin K): 4.30; growth at 10 µM (MDA-MB-468): 98.4%; growth at 10 µM (PC-3): 81.3%; growth at 10 µM (RXF 393): 98.7%
Cc1ccc(-c2csc(=N)n2CC(=O)N2CCOCC2)cc1,95.1,97.9,94.4,108,102,102,112,103,98.2,100,114,110,109,98.9,111,68.3,92.8,100,93.2,4.64,pKi (Cathepsin K): 4.29; growth at 10 µM (MDA-MB-468): 106%; growth at 10 µM (PC-3): 78.9%; growth at 10 µM (RXF 393): 94.5%
